PGC1a Ac signal: raises PGC1a acetylation signal in U2OS cells | AID 651723 | activation, % at 15.6 µM | U2OS PGC1a acetylation AlphaScreen, overnight | 350,000 compounds, 0.21% hits;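 active = every replicate reaching activation of at least 50%, whatever the mean replicate activation; inconclusive = replicates that disagree or another doubt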;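 note: hits raise the AlphaScreen acetylation signal above neutral controls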
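System: Flag-PGC1a/GCN5 U2OS cells | Quantity: 7000 cells/well | Times: Overnight compound treatment, 37 °C | Measured by: AlphaScreen proximity luminescence, anti-acetyl-lysine antibody | Dosing: One concentration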
Hep G6PC suppr: PGC-1a acetylation activators affecting G6PC expression in hepatocytes. 240 tested, under 10 active. primary mouse hepatocytes, G6PC mRNA qPCR, forskolin. AID 743463. shares compounds with PGC1a Ac signal. G6PC suppression (normalized activity, % of positive control; higher = more suppression), % at 26 µM;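 active = dose curves showing G6PC suppression whose half-maximal dose is at most twice the top valid dose; inconclusive = flat curves with moderate negative activity, or unreliable fits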;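 note: G6PC expression relative to GAPDH housekeeping gene as delta delta Ct; 0% = median of neutral control wells and 100% = median of positive control wells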
Hep PCK1 suppr: PGC-1a acetylation activators affecting PCK1 expression in hepatocytes. PCK1 expression decrease, unspecified at 26 µM. 230 tested, under 10 active. primary mouse hepatocytes, PCK1 mRNA qPCR, forskolin-stimulated. AID 743465. shares compounds with PGC1a Ac signal;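 active = compounds lowering PCK1 expression whose fitted half-maximal concentration is at most twice the top tested dose; inconclusive = flat fit with moderate opposite-direction effect, or poor fit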;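 note: values are delta delta Ct of PCK1 relative to GAPDH; higher delta delta Ct means lower PCK1 expression so positive values indicate hits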
Hep PGC-1a down: hepatocyte PGC-1a expression change via PGC-1a acetylation activation. max activity (PGC-1a expression decrease), %. 240 tested, under 10 active. shares compounds with PGC1a Ac signal. primary mouse hepatocytes, PGC-1a mRNA qPCR, forskolin; top dose 26 µM;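 active = compound lowering PGC-1a expression with fitted half-maximal concentration at most twice its top tested dose; inconclusive = flat curve with moderate opposite-direction effect, or poor fit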;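 note: 0% = neutral control wells median and 100% = positive control wells median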
Starred values were filed as active, the others as inactive; i = inactive; ? = inconclusive. The list is a sample of the results.

SMILES	PGC1a Ac signal	others
O=c1[nH]c2ccccc2n1C1CCN(C(CCc2ccccc2)c2nnnn2Cc2ccccc2)CC1 (stereo not drawn)	-103
CC1=CC2OC3CC4OC(=O)C=CC=CC(C(C)O)OCC(O)C5(C)OC5C(=O)OCC2(CC1O)C4(C)C31CO1 (stereo not drawn)	-87
CN1C(=O)/C(=C\c2ccc(N3CCCCC3)o2)C(=O)NC1=S	54*
CC1CCOC(=O)C=CC=CC(=O)OC2CC3OC4C5OC5(C)C(O)CC4(COC(=O)C1O)C2(C)C31CO1 (stereo not drawn)	-77
CC(=O)OC1(C)CC(C)C(=O)C(C(O)CC2CC(=O)NC(=O)C2)C1 (stereo not drawn)	-93
COC(=O)C12OCC34C(CC5C(C)=C(O)C(=O)CC5(C)C3C(O)C1O)OC(=O)C(OC(=O)/C=C(\C)C(C)C)C24 (stereo not drawn)	-86
O=C1NCN(c2ccccc2)C12CCN(C(c1cccc3ccccc13)c1nnnn1C1CCCCC1)CC2 (stereo not drawn)	67*	Hep G6PC suppr=-9;Hep PCK1 suppr=45;Hep PGC-1a down=?
Cc1cccc(C)c1-n1nnnc1C(c1cccs1)N1CCC(n2c(=O)[nH]c3ccccc32)CC1 (stereo not drawn)	?	Hep G6PC suppr=401;Hep PCK1 suppr=251;Hep PGC-1a down=377
C[C@H]1[C@@H](OS(=O)(=O)O)C[C@@H]2C[C@H]([C@@H](O)c3cc(=O)[nH]c(=O)[nH]3)NC3=NC[C@H]1N32	-94
CC[C@H](C)[C@@H]1NC(=O)CNC(=O)c2csc(n2)[C@H](C(C)(C)O)OC(=O)C(C)(C)[C@H](CCCC(C)(Cl)Cl)OC(=O)c2csc1n2	-60
C=C1C(=O)OC2CC(C)C3C=CC(=O)C3(C)C(O)C12 (stereo not drawn)	-42
CC(O)C1C=CC=CC(=O)OC2CC3OC4C5OC5(C)C(O)CC4(COC(=O)C(O)C(C)CCO1)C2(C)C31CO1 (stereo not drawn)	-87
C[C@@H]1CN([C@H](C)CO)C(=O)c2c(c3ccccc3n2C)-c2ccccc2CO[C@@H]1CN(C)C(=O)Oc1ccccc1	265*
Cc1ccc2c(c1)CC1(CN2C)C(=O)NC(=O)N(C(C)C)C1=O (stereo not drawn)	51*
CC1=CC2OC3CC4OC(=O)C=CC=CC(C(C)O)OCC(O)C(C)CC(=O)OCC2(CC1O)C4(C)C31CO1 (stereo not drawn)	-81
Cc1ccc(C[n+]2c(-c3ccc(C)cc3)cc(-c3ccc(C)cc3)cc2-c2ccc(C)cc2)cc1	-67
C=C1C(=O)OC2C1CCC(C)C1(O)C=CC(=O)C21C (stereo not drawn)	115*
CC1=CC2OC3CC4OC(=O)C=CC=CC(=O)OCCC(C)C(O)C(=O)OCC2(CC1)C4(C)C31CO1 (stereo not drawn)	-77
CC1CCC/C=C/C2CC(O)CC2C(O)/C=C/C(=O)O1 (stereo not drawn)	-73
CN1CCN(Cc2cc(C(C)(C)C)c(O)c(C(C)(C)C)c2)CC1	130*
Cc1ccc(OC(=O)N(C)C[C@H]2OCc3ccccc3-c3c(n(C)c4ccccc34)C(=O)N([C@H](C)CO)C[C@H]2C)cc1	229*	Hep G6PC suppr=92;Hep PCK1 suppr=101;Hep PGC-1a down=158
CCOCCN1CCC(OC(C)=O)C(C)C1 (stereo not drawn)	-42
O=C1NCN(c2ccccc2)C12CCN(C(c1cc3ccccc3o1)c1nnnn1C1CCCCC1)CC2 (stereo not drawn)	84*
COc1ccccc1OCC(=O)Nc1ccc(Cl)cc1C(=O)c1ccccc1	?	Hep G6PC suppr=24;Hep PCK1 suppr=80;Hep PGC-1a down=58
CC(=O)OC(C)(C)/C=C/C(=O)C(C)(O)C1C(O)CC2(C)C3CC=C4C(CC(O)C(=O)C4(C)C)C3(C)C(=O)CC12C (stereo not drawn)	-70
SMILES	PGC1a Ac signal	others
COc1ccc(OC(=O)N(C)C[C@H]2OCc3ccccc3-c3c(n(C)c4ccccc34)C(=O)N([C@@H](C)CO)C[C@H]2C)cc1	62*	Hep G6PC suppr=13;Hep PCK1 suppr=48;Hep PGC-1a down=46
COc1ccc(CC2NCC(O)C2OC(C)=O)cc1 (stereo not drawn)	-92
C1=NCCc2c1[nH]c1ccccc21	156*
Cc1nc2c(=O)n(C)c(=O)nc-2n(C)n1	-78
CC1CCC[C@H](O)CCCCCc2cc(O)cc(O)c2C(=O)O1 (stereo partly drawn)	-47
COc1ccc(CC2C(=O)NC(C)C(=O)N(C)C3C(=O)N(C)C(Cc4ccc(O)c(c4)Oc4ccc(cc4)C3O)C(=O)NC(C)C(=O)NC(C)C(=O)N2C)cc1 (stereo not drawn)	-76
COc1ccc(CCNC2(C#N)CCCCC2)cc1OC	-84
CC(=O)OC1CC2OC3C=C(C)CCC3(C)C1(C)C21CO1 (stereo not drawn)	-87
CC1=C(C/C(C)=C/c2ccccc2)/C(=C/CO)[C@@H]2OC(=O)O[C@]2(C)C12CC2	-43
C[C@H]1CCC/C=C/C2C[C@H](O)CC2[C@H](O)/C=C/C(=O)O1 (stereo partly drawn)	-72
O=C1CN=C(c2ccc[nH]2)c2cc(Cl)ccc2N1	-41
CC(=O)OC[C@]12CCC(C)=C[C@H]1O[C@@H]1[C@H](O)[C@@H](OC(C)=O)[C@@]2(C)[C@]12CO2	-86
CCn1nc(-c2cccs2)nc2c(=O)n(C)c(=O)nc1-2	-40
C[C@@H]1O[C@@H](O[C@@H]2C=C3CC[C@@H]4C(CC[C@]5(C)[C@@H](c6ccc(=O)oc6)CC[C@]45O)[C@@]3(C)CC2)[C@H](O)[C@H](O)[C@H]1O (stereo partly drawn)	-67

Screening data: PubChem, Broad Institute
